Tested on: HEK-293T
Assay: Multiplex assay against HEK293T;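 on Population Tubulin-Different-Phenotype (%): share of the cells with healthy nuclei that show this phenotype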
Format: toxicity, cell-based
Conditions: human
Summary of the method: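 Compound was added to live cells that had been stained at seeding with Hoechst33342, BioTracker Green Microtubule Cytoskeleton Dye, MitoTracker Red and Annexin V Alexa Fluor 680, and imaging followed on a CQ1 microscope at 37°C and 5% CO2. CellPathfinder machine-learning gating divided cells into Hoechst high-intensity objects or normal cells, normal cells into healthy, pyknosed or fragmented nuclei, and pyknosed cells into mitotic or apoptotic. Tubulin, mitochondrial-mass and membrane-permeability phenotypes are per cents of healthy-nucleus cells.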

[1] = 12 h, 1 µM, compound concentration 1 uM, replicate 1
[2] = 12 h, 1 µM, compound concentration 1 uM, replicate 2
[3] = 12 h, 10 µM, compound concentration 10 uM, replicate 1
[4] = 12 h, 10 µM, compound concentration 10 uM, replicate 2
[5] = 24 h, 1 µM, compound concentration 1 uM, replicate 1
[6] = 24 h, 1 µM, compound concentration 1 uM, replicate 2
[7] = 24 h, 10 µM, compound concentration 10 uM, replicate 1
[8] = 24 h, 10 µM, compound concentration 10 uM, replicate 2

C=CC(=O)Nc1cc2c(Nc3ccc(F)c(Cl)c3)ncnc2cc1OCCCN1CCOCC1.Cl.Cl [CANERTINIB DIHYDROCHLORIDE]
Population Apoptotic (%) [1]: 70%
Population Fragmented Nuclei (%) [1]: 22%
Population Healthy Nuclei (%) [1]: 35%
Population Hoechst High Intensity Objects (%) [1]: 22%
Population Membrane Permeable-Phenotype (%) [1]: 24%
Population Mitochondria Different-Phenotype (%) [1]: 76%
Population Mitotic Cells (%) [1]: 29%
Population Normal (%) [1]: 77%
Population Pyknosed Nuclei (%) [1]: 41%
Population Tubulin-Different-Phenotype (%) [1]: 82%
Total Cell Count [1]: 582
Population Apoptotic (%) [2]: 47%
Population Fragmented Nuclei (%) [2]: 4%
Population Healthy Nuclei (%) [2]: 80%
Population Hoechst High Intensity Objects (%) [2]: 7%
Population Membrane Permeable-Phenotype (%) [2]: 17%
Population Mitochondria Different-Phenotype (%) [2]: 92%
Population Mitotic Cells (%) [2]: 52%
Population Normal (%) [2]: 92%
Population Pyknosed Nuclei (%) [2]: 14%
Population Tubulin-Different-Phenotype (%) [2]: 97%
Total Cell Count [2]: 863
Population Apoptotic (%) [3]: 28%
Population Fragmented Nuclei (%) [3]: 14%
Population Healthy Nuclei (%) [3]: 60%
Population Hoechst High Intensity Objects (%) [3]: 13%
Population Membrane Permeable-Phenotype (%) [3]: 3%
Population Mitochondria Different-Phenotype (%) [3]: 12%
Population Mitotic Cells (%) [3]: 71%
Population Normal (%) [3]: 86%
Population Pyknosed Nuclei (%) [3]: 24%
Population Tubulin-Different-Phenotype (%) [3]: 12%
Total Cell Count [3]: 583
Population Apoptotic (%) [4]: 8%
Population Fragmented Nuclei (%) [4]: 6%
Population Healthy Nuclei (%) [4]: 88%
Population Hoechst High Intensity Objects (%) [4]: 3%
Population Membrane Permeable-Phenotype (%) [4]: 2%
Population Mitochondria Different-Phenotype (%) [4]: 16%
Population Mitotic Cells (%) [4]: 91%
Population Normal (%) [4]: 96%
Population Pyknosed Nuclei (%) [4]: 5%
Population Tubulin-Different-Phenotype (%) [4]: 16%
Total Cell Count [4]: 1567
Population Apoptotic (%) [5]: 79%
Population Fragmented Nuclei (%) [5]: 21%
Population Healthy Nuclei (%) [5]: 37%
Population Hoechst High Intensity Objects (%) [5]: 24%
Population Membrane Permeable-Phenotype (%) [5]: 8%
Population Mitochondria Different-Phenotype (%) [5]: 69%
Population Mitotic Cells (%) [5]: 20%
Population Normal (%) [5]: 75%
Population Pyknosed Nuclei (%) [5]: 40%
Population Tubulin-Different-Phenotype (%) [5]: 56%
Total Cell Count [5]: 612
Population Apoptotic (%) [6]: 29%
Population Fragmented Nuclei (%) [6]: 5%
Population Healthy Nuclei (%) [6]: 80%
Population Hoechst High Intensity Objects (%) [6]: 10%
Population Membrane Permeable-Phenotype (%) [6]: 4%
Population Mitochondria Different-Phenotype (%) [6]: 67%
Population Mitotic Cells (%) [6]: 70%
Population Normal (%) [6]: 89%
Population Pyknosed Nuclei (%) [6]: 13%
Population Tubulin-Different-Phenotype (%) [6]: 54%
Total Cell Count [6]: 910
Population Apoptotic (%) [7]: 21%
Population Fragmented Nuclei (%) [7]: 14%
Population Healthy Nuclei (%) [7]: 75%
Population Hoechst High Intensity Objects (%) [7]: 9%
Population Membrane Permeable-Phenotype (%) [7]: 6%
Population Mitochondria Different-Phenotype (%) [7]: 7%
Population Mitotic Cells (%) [7]: 78%
Population Normal (%) [7]: 90%
Population Pyknosed Nuclei (%) [7]: 9%
Population Tubulin-Different-Phenotype (%) [7]: 12%
Total Cell Count [7]: 665
Population Apoptotic (%) [8]: 10%
Population Fragmented Nuclei (%) [8]: 24%
Population Healthy Nuclei (%) [8]: 73%
Population Hoechst High Intensity Objects (%) [8]: 2%
Population Membrane Permeable-Phenotype (%) [8]: 3%
Population Mitochondria Different-Phenotype (%) [8]: 3%
Population Mitotic Cells (%) [8]: 89%
Population Normal (%) [8]: 97%
Population Pyknosed Nuclei (%) [8]: 2%
Population Tubulin-Different-Phenotype (%) [8]: 8%
Total Cell Count [8]: 2738

From ChEMBL document CHEMBL4689842, “EUbOPEN Chemogenomics Library wave 1” (2021)
